STAT3 inh: inhibitors of IL-6 induced STAT3 signaling. U3A cells, IL-6 STAT3-luciferase reporter, luminescence; host cell line lacks STAT1. inhibition, % at 5.5 µM. 190,000 compounds, 0.89% hits;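 active = inhibition above the mean inhibition across all screened compounds plus 3 SD, cut at about 44% in these data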
STAT3 activator: activators of IL-6 induced STAT3 signaling; U3A cells, IL-6 STAT3-luciferase reporter, luminescence; 100% = signal with IL-6 EC80 alone; activation (% of control), % at 5.6 µM; 190,000 compounds, 0.91% hits; AID 871;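 active = activation above the screen-wide mean of compound activation plus 3 SD, cut at about 130% in these data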
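System – human U3A cells carrying STAT3-luciferase construct · Probe or stimulus – Interleukin-6, 33 ng/mL · Schedule – compound 1 h, then IL-6 6 h at 37 °C · Signal – luminescence from STAT3-driven luciferase reporter · Evaluation – percent of IL-6-only median luminescence · Benchmarks – IL-6-only high control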
PPC-1+TRAIL kill: PPC-1 cancer cell killing with TRAIL present; PPC-1 cells + TRAIL, ATPLite viability luminescence; cell killing (% activity), % at 4 µM or 5 µM; 220,000 compounds, 0.41% hits; AID 1443;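 active = cell killing above 50% in the first pass at 4 µM, then a duplicate retest at 5 µM averaging 50% or more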
STAT1 inh: STAT1 signaling inhibition; AID 920; NIH 3T3 STAT1-luciferase reporter, IFN-gamma, luminescence; 200,000 compounds, 0.35% hits; inhibition, % at 5.5 µM;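 active = inhibition above a set limit, the mean inhibition across all tested compounds plus 3 SD, cut at about 34% in these data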
C8 TRAIL sens: sensitizes caspase-8 expressing cells to TRAIL | NB7+C8 cells + TRAIL, ATPlite viability luminescence | inhibition (viability loss, TRAIL sensitization), % at 10 µM | 360,000 compounds, 1% hits | AID 624354;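 active = compounds causing at least 50% loss of cell viability in the single-dose screen, relative to plate controls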
PPC-1 tox: PPC-1 cell cytotoxicity; shares compounds with PPC-1+TRAIL kill; PPC-1 viability, ATPlite luminescence, overnight; cytotoxicity, % at 5 µM; 1,200 compounds, 50% hits;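 active = reconfirmed compounds whose average cytotoxicity reaches 50% or more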
Numbers stand for hits; – = inactive; · = no result given. Compounds with a hit are over-represented: about 1.8% of the library has one in this group of screens.

SMILES | STAT3 inh | STAT3 activator | PPC-1+TRAIL kill | STAT1 inh | C8 TRAIL sens | PPC-1 tox
CC(NC(=O)c1ccccc1Cl)C1COc2ccccc2O1 (stereo not given) | – | – | – | – | – | –
COCCn1c(C)cc(/C=C2/SC(=O)N(C(C)C(=O)OC)C2=O)c1C (stereo not given) | · | · | 53.0 | · | 62.6 | –
O=C(COC(=O)c1ccc(O)cc1)NC1CCCCCC1 | · | · | · | · | – | ·
O=C(Nc1ccccc1)c1ccc(S(=O)(=O)N2CCOCC2)cc1 | – | – | – | – | – | ·
O=C(N/N=C/c1c(Cl)[nH]c2ccccc12)c1ccc2c(c1)OCCO2 | · | · | 65.0 | · | 65.9 | 63.9
CCCc1cc(=O)[nH]c(SCC(=O)N2CCN(c3ccc(F)cc3)CC2)n1 | – | – | – | – | – | –
Cc1cc(=O)n2nc(N3CCCC(C(=O)N4CCN(c5ccccc5)CC4)C3)sc2n1 (stereo not given) | – | – | – | – | – | –
COc1ccc(C(=O)O)cc1S(=O)(=O)Nc1cc(Cl)ccc1N1CCOCC1 | · | · | · | · | – | ·
COc1cccc(NC(=O)CN(C)CC(=O)c2c(C)[nH]c3ccccc23)c1 | · | · | · | · | – | ·
CCOc1ccccc1NC(=O)COc1cccnc1[N+](=O)[O-] | · | · | · | · | – | ·
Oc1ccc(/C=C/c2ccc3ccccc3n2)cc1 | 101.9 | – | 56.0 | 71.5 | 71.7 | 56.1
CCC(=O)Nc1nonc1-c1nc2ccccc2n1CC(C)C | – | – | – | – | – | –
CCCOc1ccc(F)cc1-c1cc(C(=O)NCc2cccs2)[nH]n1 | · | · | · | · | – | ·
CC1(C(=O)NS(=O)(=O)c2cccc(C#N)c2)CCN1C(=O)Cc1ccccc1Cl (stereo not given) | · | · | · | · | – | ·
O=c1c(-c2ccc3c(c2)OCCO3)coc2cc(O)cc(O)c12 | – | – | – | – | – | –
Cc1ccc2nc(Cl)c(/C=N/Nc3ccc(C(=O)O)cc3)cc2c1 | · | · | 87.5 | · | 78.5 | 87.4
CCCCCCCCN1C(=O)[C@H](CC(=O)N2CCCC2)C[C@@]2(C(=O)OCC)CCCC=C12 | · | · | · | · | – | ·
CC(=Nc1ccc(C)cc1C)c1sc2ccccc2c1O | – | – | – | – | 65 | –
COc1cc(NC(=O)c2ccc(-c3cnn(C)c3)c3ccoc23)cc(OC)c1OC | · | · | · | · | – | ·
CS(=O)(=O)N1CCCCC1CCN1CCCCC1 (stereo not given) | · | · | · | · | – | ·
Cc1cccc(NC(=O)c2ccc3c(c2)OCCO3)n1 | · | · | · | · | – | ·
Cc1ccccc1NC(=O)CSc1nnc(CNC(=O)c2ccc3c(c2)OCO3)n1C | · | · | · | · | – | ·
Cc1cc(=O)[nH]c(SCC(=O)N2CCCCCC2)n1 | – | – | – | – | – | –
CCN(CC)CCn1nc2c3c(cccc3c1=O)-c1ccccc1-2 | – | 135 | – | – | – | –
COCCn1c(-c2ccc(Br)cc2)csc1=Nc1cccnc1 | – | – | – | – | – | –
SMILES | STAT3 inh | STAT3 activator | PPC-1+TRAIL kill | STAT1 inh | C8 TRAIL sens | PPC-1 tox
COC(=O)[C@]12CCCCC=C1N(CCC1=CCCCC1)C(=O)[C@H](CC(=O)N1CCC(c3ccccc3)CC1)C2 | · | · | · | · | – | ·
Cc1ccc(/C=N/Nc2ccc3ccccc3n2)o1 | 89.7 | – | 51.5 | 73.0 | 65.2 | 57.7
O=C(CN1C(=O)c2ccccc2S1(=O)=O)c1cccc(Br)c1 | · | · | · | · | – | ·
Brc1ccc(-c2csc(-c3c[nH]c4ccccc34)n2)cc1 | – | – | – | – | – | ·
CCN(CC)c1ccc(NC(=S)Nc2ccc(F)cc2)cc1 | – | – | – | – | – | –
COc1ccc(-c2csc(C(C)(O)c3cccc(F)c3)n2)cn1 (stereo not given) | · | · | · | · | – | ·
Cc1nn(-c2ccccc2)c(C)c1/C=N\N1CCN(c2ccc(Cl)cc2)CC1 | – | – | – | – | – | –
O=C(/C=C\Nc1ccc2c(c1)OCO2)c1cccs1 | 90 | – | 82 | 65 | 78 | 82
CN(C(=O)c1ccc2c(c1)OCO2)C1CCS(=O)(=O)C1 (stereo not given) | · | · | · | · | – | ·
COc1cc(C(=O)N/N=C(\c2ccccc2)c2ccccn2)cc(OC)c1OC | – | – | – | – | – | –
Cc1ccc(/C=C(\C#N)c2nc3ccccc3[nH]2)s1 | – | – | 51 | – | 61 | 57
O=C1C2C3C=CC(C3)C2C(=O)N1c1ccc(Cc2ccncc2)cc1 (stereo not given) | – | – | – | – | – | ·
O=C1CC(Nc2ccc(N3CCOCC3)cc2)C(=O)N1Cc1ccccc1 (stereo not given) | – | – | – | – | – | ·
CCN(Cc1nc2cc(Cl)ccc2c(=O)[nH]1)C(=O)c1cc(C2CC2)nn1-c1ccccc1 | · | · | · | · | – | ·
O=C(Nc1cccc(-c2ccc(N3CCOCC3)nn2)c1)c1ccccc1 | · | · | · | · | – | ·
Cn1c(/C=C/c2ccccc2)nc2ccccc21 | 89 | – | 80 | 75 | 83 | 82
O=C(Nc1ccc2c(c1)nc1n2CCSC1)c1ccccc1 | – | – | 57 | – | 62 | –
CC(=O)Oc1ccc(Cl)cc1/C=C/c1ccc2ccccc2n1 | – | – | – | – | – | ·
Cc1ccc(C(=O)N/N=C/c2ccc([N+](=O)[O-])s2)cc1 | 76.3 | – | – | 80.1 | – | –
NS(=O)(=O)c1cccc(NC(=S)NCc2ccc3c(c2)OCO3)c1 | – | – | – | – | – | –
Cn1cnc([N+](=O)[O-])c1Sc1nc2ccccc2[nH]1 | · | · | – | · | – | ·
COc1ccc(OCC(=O)N/N=C(\CCC(=O)O)c2cccs2)cc1 | – | – | – | – | – | –
CCN(CC)C(=O)C(Sc1ccccc1)c1ccccc1 (stereo not given) | – | – | – | – | – | –
COc1ccc(-c2cn3ccc4ccccc4c3n2)cc1 | – | – | – | – | – | ·
Cc1nnc(NC(=O)c2ccco2)s1 | – | – | – | – | – | ·
SMILES | STAT3 inh | STAT3 activator | PPC-1+TRAIL kill | STAT1 inh | C8 TRAIL sens | PPC-1 tox
O=c1cc(-c2ccc(O)c(O)c2)oc2c1ccc1ccccc12 | · | · | · | · | – | ·
Nc1nc(Br)c2c(F)cccc2c1-c1ccc(F)cc1 | – | – | – | – | – | ·
O=[N+]([O-])c1ccc(Sc2cccc[n+]2[O-])c2nonc12 | · | · | – | · | – | –
C=CCn1c(COc2ccccc2)nnc1SCc1ccc(C#N)cc1 | – | – | – | – | – | ·
CCOC(=O)c1[nH]c2ccccc2c1NC(=O)C(CC)CC | – | – | – | – | – | ·
CCn1c(C)nc2cc(-c3nc4n(n3)Cc3ccccc3-4)ccc21 | 115.2 | – | 93.7 | 96.2 | 95.8 | 93.5
COC(=O)Cn1c(O)c(N=NC(=O)c2ccc3c(c2)OCO3)c2ccccc21 | – | – | – | – | 61 | –
O=C(/C=C/Nc1ccc(Br)cc1F)c1ccco1 | 96 | – | 89 | 81 | 91 | 89
CCC(=O)Nc1ccc(-c2ccc(N3CCC(C)CC3)nn2)cc1 | · | · | · | · | – | ·
COc1ccc2sc3ccccc3c(=O)c2c1 | – | – | – | – | – | ·
Nc1ncnc2c1ncn2[C@@H]1O[C@H](CNCc2ccc(-n3cccn3)cc2)[C@@H](O)[C@H]1O | · | · | · | · | – | ·
O=C(NCC(=O)N1CCOCC1)c1ccc(Cl)cc1 | · | · | · | · | – | ·
CCNC(=S)Nc1ccc(N2CCCCC2)cc1 | – | – | – | – | – | ·

Assay outcomes deposited in PubChem by several laboratories.
